Usually IC50 stands for the point on the concentration scale where inhibition reaches its midpoint. For orientation: solubility means how much of the substance goes into solution per volume.

Consider 1 molecule from PMC3263408 (International Journal of Nanomedicine, 2012).

Molecules are shown by their SMILES. Values after ≈ are worked out from the molar mass of the structure shown.

The conditions of data set [1]: cited from earlier work.
Another data set concerns HT-29 cells. In words: MTT cytotoxicity assay. Type of data set: cell-based. Particulars: Homo sapiens, HT-29, 24 h, read-out: IC50 (50% cell killing). In short, it runs like this: (§1)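 Cells were kept in folate-free RPMI 1640 with 10% FBS at 37°C and 5% CO2, then seeded at 5000/well and left to attach for 24 h. Test compound was given free (DMSO), in SMEDDS or in FSMEDDS, ±1 mM free folate, at 1, 5, 10, 20 and 40 μM for 24 h at 37°C. After three PBS washes, MTT was added for 4 h, formazan dissolved in DMSO, and OD read at 570 nm. Triplicates; IC50 from concentration–viability curves.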
A general note: Tetrazolium dyes change colour on reduction, which living cells bring about.

Data set [2] in a line: Solubility of curcumin in various vehicles. Type of data set: physicochemical. In short, it runs like this: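 Excess test compound was shaken in 1 mL vehicle in a water bath at room temperature for 48 h. It was then centrifuged at 12,000 rpm for 10 min and passed through a 0.45 μm filter, and the supernatant was diluted in methanol. Quantified by HPLC: C18 column (5 μm, 4.6 × 250 mm) at room temperature, methanol:water (3.6% glacial acetic acid) 73:27 v/v, 1.0 mL/min, detection at 428 nm.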

The test system of another data set is Hela cells. In words: MTT cytotoxicity assay. It counts as cell-based. Particulars: Homo sapiens, 24 h, read-out: IC50 (50% cell killing). The method, boiled down: as §1

On to `COc1cc(/C=C/C(=O)CC(=O)/C=C/c2ccc(O)c(OC)c2)ccc1O` [curcumin], for which, in data set [1], the “Solubility of curcumin in the aqueous medium” value is “about 11 ng/g”. Also, the values for the IC50 in the data set with HT-29 cells and in the data set on Hela cells were 25.6 ± 2.23 µM and 30.4 ± 1.71 µM, respectively. For the same molecule, the solubility at 48 h was 9430 ± 800 µg/mL (≈ 25.6 mM) in data set [2] (Capryol 90 (oil), oil or lipid, thermodynamic from solid); 65800 ± 4800 µg/mL (≈ 179 mM) in data set [2] (Cremophor EL (surfactant), organic solvent or mixture, thermodynamic from solid); 5160 ± 1030 µg/mL (≈ 14 mM) in data set [2] (Emulsifier OP (surfactant), organic solvent or mixture, thermodynamic from solid); 3170 ± 130 µg/mL (≈ 8.61 mM) in data set [2] (Labrafil M1944CS (oil)); 99300 ± 1730 µg/mL (≈ 270 mM) in data set [2] (Labrasol (surfactant), organic solvent or mixture, thermodynamic from solid); 159800 ± 480 µg/mL (≈ 434 mM) in data set [2] (PEG 400 (cosurfactant), organic solvent or mixture, thermodynamic from solid). For the same molecule, the solubility at 48 h in data set [2] (Tween 80 (surfactant), organic solvent or mixture, thermodynamic from solid) came to 4860 ± 1150 µg/mL (≈ 13.2 mM); in data set [2] (castor oil (oil), oil or lipid, thermodynamic from solid) it was 1560 ± 470 µg/mL (≈ 4.23 mM); in data set [2] (ethanol (cosurfactant), organic solvent or mixture, thermodynamic from solid) it was 5980 ± 630 µg/mL (≈ 16.2 mM); in data set [2] (ethyl oleate (oil), oil or lipid, thermodynamic from solid), 1040 ± 20 µg/mL (≈ 2.82 mM); in data set [2] (isopropyl myristate (oil), oil or lipid, thermodynamic from solid), 510 ± 50 µg/mL (≈ 1.38 mM).
